This note sets out measurements from the array DNA melting data of Ke et al. (doi:10.1101/2024.01.08.574731).

Series [1] can be described thus: folding enthalpy; higher = less favourable; fluorescence melt of hairpins on a sequencing array, two-state fit. Particulars: sodium 0.088 M. The essentials: (§1)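 To match UV melts, fitted temperatures were raised by 9.35 °C. These fits were bootstrapped two-state models that gave melting temperature and folding enthalpy, combined by inverse variance over four replicates. The input was normalised Cy3 fluorescence of library hairpins with annealed Cy3 and quencher oligos on a sequenced MiSeq flow cell, imaged in 50 mM Na-HEPES pH 8.0, 25 mM NaCl in 2.5 °C steps up to 60 °C.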

Series [2] is described as follows: melting temperature; fluorescence melt of hairpins on a sequencing array, two-state fit, raised by 9.35 °C to match UV melts. Particulars: sodium 0.088 M. Summed up: as §1

Regarding GCGCCCGAAAGGGCCCGC ((((((....)))..))), the folding enthalpy in series [1] is -9.91 kcal/mol. Moreover, the Tm in series [2] was determined as 44.7 °C.

As for GCGCCCGAAAGGGTACGC ((((((....)))..))), the folding enthalpy in series [1] was -27.4 kcal/mol. Moreover, in series [2], the Tm was found to be 55.1 °C.

In the case of GCGCCCGCGAAAGCGCGC (((..(((....)))))), in series [1], the folding enthalpy was -16.2 kcal/mol. The Tm in series [2] is 58.5 °C.

With GCGCCGCGAAAGCAACGC (((..((....))..))), the folding enthalpy in series [1] was -18.1 kcal/mol. In addition, the Tm in series [2] came out at 51.1 °C.

In the case of GCGCCGCGAAAGCAGAGC ((.(.((....)).).)), in series [1], the folding enthalpy is -27.8 kcal/mol. Further, the Tm in series [2] came out at 66.7 °C.

Take GCGCCGCGAAAGCCACGC (((..((....))..))): the folding enthalpy in series [1] is -17.4 kcal/mol. In series [2], the Tm was 50.1 °C.

Regarding GCGCCGCGAAAGCCGAGC ((.(.((....)).).)), in series [1], the folding enthalpy was -18.9 kcal/mol. In addition, in series [2], the Tm turned out to be 50.5 °C.

Regarding GCGCCGCGAAAGCGAGGC ((..(((....)))..)), in series [1], the folding enthalpy is -13.7 kcal/mol. For the same sequence, the Tm in series [2] was 54.8 °C.

For GCGCCGCGAAAGCGCTGC ((..(((....)))..)), in series [1], the folding enthalpy was -15.6 kcal/mol. Besides, the Tm in series [2] was 61.1 °C.

In the case of GCGCCGCGAAAGCGTAGC ((..(((....)))..)), the folding enthalpy in series [1] is -13.5 kcal/mol. Besides, the Tm in series [2] worked out at 59.1 °C.

For the sequence GCGCCGCGAAAGCTACGC (((..((....))..))), the folding enthalpy in series [1] was -20.9 kcal/mol. Also, the Tm in series [2] worked out at 53.5 °C.

GCGCCGCGAAAGCTGGGC ((.(.((....)).).)): the folding enthalpy in series [1] is -16.1 kcal/mol. For the same sequence, the Tm in series [2] was determined as 57 °C.

On to GCGCCGGCGAAAGCCCGC (((..(((....)))))), for which the folding enthalpy in series [1] was -15.2 kcal/mol. The Tm in series [2] turned out to be 55.5 °C.

In the case of GCGCCTCCGAAAGGACGC (((..(((....)))))), in series [1], the folding enthalpy was -25.2 kcal/mol. In series [2], the Tm worked out at 50.1 °C.

Regarding GCGCCTCGAAAGAGACGC (((.(((....))).))), the folding enthalpy in series [1] was -25.5 kcal/mol. Besides, the Tm in series [2] worked out at 59.4 °C.

As to GCGCCTGCGAAAGCACGC (((..(((....)))))), the folding enthalpy in series [1] is -16.7 kcal/mol. Also, the Tm in series [2] is 47.7 °C.

On to GCGCCTGGAAACAGACGC (((.(((....))).))), for which, in series [1], the folding enthalpy is -29.4 kcal/mol. In addition, the Tm in series [2] was 55.8 °C.

Regarding GCGCCTTCGAAAGAACGC (((..(((....)))))), in series [1], the folding enthalpy was -19.2 kcal/mol. Moreover, in series [2], the Tm amounted to 38.6 °C.

For GCGCGAACGAAAGTTCGC (((..(((....)))))), the folding enthalpy in series [1] was -6.27 kcal/mol. Further, the Tm in series [2] was 68.4 °C.

With GCGCGACGAAAGTCTCGC (((.(((....))).))), in series [1], the folding enthalpy was -34.3 kcal/mol. Further, the Tm in series [2] stood at 60.6 °C.

GCGCGAGGAAACTTGCGC ((((.((....)).)))): the folding enthalpy in series [1] was -38.1 kcal/mol. The Tm in series [2] is 65.6 °C.

As to GCGCGCGAAAGCGTTCGC ((((((....)))..))), in series [1], the folding enthalpy is -14.6 kcal/mol. For the same sequence, the Tm in series [2] came out at 53.3 °C.

Take GCGCGGCGAAAGCACCGC (((..((....))..))): the folding enthalpy in series [1] is -16.6 kcal/mol. Further, the Tm in series [2] is 56.1 °C.

Consider GCGCGGCGAAAGCCCCGC (((.(((....))).))), for which, in series [1], the folding enthalpy is -37.7 kcal/mol. In addition, the Tm in series [2] turned out to be 59.4 °C.

With GCGCGGCGAAAGCGGGGC ((.(.((....)).).)), the folding enthalpy in series [1] was -27.7 kcal/mol. For the same sequence, the Tm in series [2] amounted to 64.4 °C.

As for GCGCGGCGAAAGCTGAGC ((.(.((....)).).)), in series [1], the folding enthalpy is -31.1 kcal/mol. Besides, the Tm in series [2] was 63.2 °C.

As to GCGCGGCGAAAGCTTCGC (((..((....))..))), the folding enthalpy in series [1] is -20.8 kcal/mol. The Tm in series [2] worked out at 55.8 °C.

As to GCGCGGGGAAACCCACGC (((.(((....))).))), in series [1], the folding enthalpy was -35 kcal/mol. Moreover, the Tm in series [2] came to 61.6 °C.

As for GCGCGTACGAAAGTACGC (((..(((....)))))), the folding enthalpy in series [1] is -6.65 kcal/mol. Besides, the Tm in series [2] worked out at 63.2 °C.

Take GCGCTACGAAAGTAACGC (((.(((....))).))): the folding enthalpy in series [1] is -41.1 kcal/mol. Further, the Tm in series [2] amounted to 56.5 °C.

On to GCGCTAGCGAAAGCTCGC (((..(((....)))))), for which the folding enthalpy in series [1] was -10.7 kcal/mol. The Tm in series [2] turned out to be 45.4 °C.

Regarding GCGCTAGGAAACCAACGC (((.(.(....).).))), the folding enthalpy in series [1] is -10.5 kcal/mol. In addition, in series [2], the Tm amounted to 28.6 °C.

For the sequence GCGCTAGGAAACCAGCAC (.(((.(....).))).), the folding enthalpy in series [1] is -9.67 kcal/mol. In addition, the Tm in series [2] is 26.8 °C.

Take GCGCTAGGAAACTAGCAC (.(((((....))))).): the folding enthalpy in series [1] is -15.4 kcal/mol. Also, in series [2], the Tm worked out at 44 °C.

In the case of GCGCTAGGAAACTAGTGC ((.((((....)))).)), the folding enthalpy in series [1] is -44.7 kcal/mol. In addition, the Tm in series [2] was 53.3 °C.

For GCGCTCACGAAAGTGCGC (((..(((....)))))), the folding enthalpy in series [1] is -37.8 kcal/mol. Also, the Tm in series [2] came to 60 °C.

On to GCGCTCCCGAAAGGGCGC (((..(((....)))))), for which the folding enthalpy in series [1] is -35 kcal/mol. The Tm in series [2] was 62.2 °C.
